Laboratory results as given in BindingDB's records for doi:10.1021/acs.jmedchem.8b00139 (University Park Nottingham, 2018).

Biological target: P2Y purinoceptor 2 (Homo sapiens, UniProt P41231)
Assay: Displacement of (E)-2-((5-(7-Chloro-2-((3-((2-(6-(3-(5,5-difluoro-7,9-dimethyl-5H-5-lambda4,6-lambda4-dipyrrolo[1,2-c:2,1-f ][1,3,2]diazaborinin-3-yl)-propanamido)hexanamido)ethyl)amino)-3-oxopropyl)amino)-4Hbenzo[5,6]cyclohepta[1,2-d]thiazol-4-yl)-2-oxo-4-thioxo-3,4-dihydropyrimidin-1(2H)-yl)methyl)-N-(1H-tetrazol-5-yl)thiazole-4-carboxamide from human N-terminal NLuc-tagged P2Y2R expressed in human 1321N1 cells incubated for 1 hr by furimazine-based NanoBRET assay
How it was run: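 Competition binding in 1321N1 cells expressing N-terminal NanoLuc-hP2Y2R. The fluorescent tracer was used at 1 µM (or the bodipy A tracer at 100 nM) against increasing concentrations of unlabeled ligand. After furimazine addition the BRET signal was read and pKi estimated; mean ± SEM of separate experiments.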

Sequence of P2Y purinoceptor 2 (P41231 whole entry): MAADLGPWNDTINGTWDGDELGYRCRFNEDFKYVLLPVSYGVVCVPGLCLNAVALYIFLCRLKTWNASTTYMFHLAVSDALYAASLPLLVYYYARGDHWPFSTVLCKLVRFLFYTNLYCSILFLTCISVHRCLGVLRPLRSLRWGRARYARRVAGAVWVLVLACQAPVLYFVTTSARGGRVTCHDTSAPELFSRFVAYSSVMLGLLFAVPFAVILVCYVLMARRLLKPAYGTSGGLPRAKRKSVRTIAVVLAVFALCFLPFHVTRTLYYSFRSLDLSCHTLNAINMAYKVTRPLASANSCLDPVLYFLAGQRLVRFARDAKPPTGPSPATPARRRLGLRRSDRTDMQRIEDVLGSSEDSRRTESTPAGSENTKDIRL

SMILES	Ki [nM]
CCOCCNc1nc2c(s1)C=Cc1cc(Cl)ccc1[C@@H]2c1cn(C)c(=O)[nH]c1=S	5250
CCOCCNc1nc2c(s1)C=Cc1cc(Cl)ccc1[C@H]2c1cn(C)c(=O)[nH]c1=S	275
